Data set [1] deals with Mitogen-activated protein kinase 14 (Homo sapiens, UniProt Q16539). Briefly: Inhibition of p38alpha MAPK (unknown origin) using ATF-2 as substrate after 1 hr by ELISA.
Data set [2] deals with T1, Glycogen synthase kinase-3 beta (Homo sapiens, UniProt P49841). The experiment in a line: Competitive inhibition of human recombinant full length GSK3beta using YRRAAVPPSPSLSRHSSPHQ(pS)EDEEE as substrate preincubated with enzyme for 10 mins followed by substrate and 25 uM ATP addition measured after 60 mins by ADP-Glo luminescence assay. Summed up:
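Compounds in serial dilutions were preincubated with kinase for 10 min at rt. Substrate/ATP was then added and the reaction ran 60 min at rt. ADP-Glo reagent 60 min, detection reagent 30 min, then luminescence read (500 ms integration).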

The target in data set [3] is Glycogen synthase kinase-3 alpha (Homo sapiens, UniProt P49840). Briefly: Inhibition of human recombinant full length GSK3alpha using YRRAAVPPSPSLSRHSSPHQ(pS)EDEEE as substrate preincubated with enzyme for 10 mins followed by substrate and 25 uM ATP addition measured after 60 mins by ADP-Glo luminescence assay. In a few lines: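 Recombinant human GSK3α at 0.50 ng/µL, 25 µM ATP, 0.2 µg/µL substrate G50-58, serial compound dilutions. Kinase was preincubated with compound 10 min at rt, then run 60 min at rt after substrate/ATP addition. ADP-Glo reagent 60 min, detection reagent 30 min, luminescence read. Uninhibited-kinase and ATP/substrate-only controls were included.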
Chain of Glycogen synthase kinase-3 alpha (P49840 whole entry): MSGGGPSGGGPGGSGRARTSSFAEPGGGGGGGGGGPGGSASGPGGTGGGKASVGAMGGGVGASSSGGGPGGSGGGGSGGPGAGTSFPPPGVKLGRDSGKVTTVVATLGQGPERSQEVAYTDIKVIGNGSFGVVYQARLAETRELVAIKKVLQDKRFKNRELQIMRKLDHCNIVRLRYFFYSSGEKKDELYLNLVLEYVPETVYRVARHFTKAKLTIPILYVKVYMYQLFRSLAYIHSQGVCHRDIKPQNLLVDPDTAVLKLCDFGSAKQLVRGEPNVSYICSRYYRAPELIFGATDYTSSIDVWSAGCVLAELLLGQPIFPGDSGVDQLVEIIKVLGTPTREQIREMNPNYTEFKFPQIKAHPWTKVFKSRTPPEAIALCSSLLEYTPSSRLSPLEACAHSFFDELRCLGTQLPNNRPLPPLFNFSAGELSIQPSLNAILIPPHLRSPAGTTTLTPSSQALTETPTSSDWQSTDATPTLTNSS

The target of data set [4] is T1, Glycogen synthase kinase-3 beta. Briefly: Competitive inhibition of human recombinant full length GSK3beta using YRRAAVPPSPSLSRHSSPHQ(pS)EDEEE as substrate preincubated with enzyme for 10 mins followed by substrate and 100 uM ATP addition measured after 60 mins by ADP-Glo luminescence assay. Summed up: (§1)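 Recombinant human GSK3β at 0.58 ng/µL with 0.2 µg/µL substrate G50-58; ATP at 25 µM, 100 µM or 500 µM, each as its line states. Compounds in serial dilutions were preincubated with kinase for 10 min at rt. Substrate/ATP was then added and the reaction ran 60 min at rt. ADP-Glo reagent 60 min, detection reagent 30 min, then luminescence read (500 ms integration).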

Data set [5] shares this target. Briefly: Competitive inhibition of human recombinant full length GSK3beta using YRRAAVPPSPSLSRHSSPHQ(pS)EDEEE as substrate preincubated with enzyme for 10 mins followed by substrate and 500 uM ATP addition measured after 60 mins by ADP-Glo luminescence assay. Summed up:
as §1

The nature of data set [6]: Metabolic stability in human liver microsomes assessed as parent compound remaining after 10 mins by LC-MS analysis relative to control. The format is ADME, Microsome. As to conditions: read-out: Stability.
The nature of data set [7]: Metabolic stability in human liver microsomes assessed as parent compound remaining after 20 mins by LC-MS analysis relative to control. The format is ADME, Microsome. As to conditions: read-out: Stability.
The nature of data set [8]: Metabolic stability in human liver microsomes assessed as parent compound remaining after 30 mins by LC-MS analysis relative to control. In kind it is ADME, Microsome. As to conditions: read-out: Stability.
Data set [9] can be described thus: Metabolic stability in human liver microsomes assessed as parent compound remaining after 60 mins by LC-MS analysis relative to control. The settings on record: read-out: Stability. In kind it is ADME, Microsome.
Data set [10] can be described thus: Metabolic stability in human liver microsomes assessed as parent compound remaining after 120 mins by LC-MS analysis relative to control. The format is ADME, Microsome. The settings on record: read-out: Stability.
Data set [11] is described as follows: Metabolic stability in human liver microsomes assessed as parent compound remaining after 240 mins by LC-MS analysis relative to control. The format is ADME, Microsome. As to conditions: read-out: Stability.
Data set [12] can be described thus: Drug metabolism in human liver microsomes assessed as N-(4-(4-(4-Fluorophenyl)-2-(methylsulfinyl)-1H-imidazol-5-yl)pyridin-2-yl)cyclopropanecarboxamide metabolite formation by measuring half life by LC-MS analysis. The format is ADME, Microsome. Summed up:
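Incubation with human liver microsomes for up to 4 h. Remaining parent and sulfoxide metabolite formation were followed over time, giving a half-life for the oxidation.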

A short description of data set [13]: Drug metabolism in RjOrl:Swiss CD-1 mouse at 10 mg/kg, iv administered as single dose measured after 2 hrs by LC-MS relative to control. As to conditions: in vivo. In kind it is ADME, organism-based. Summed up: (§2)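 Adult male RjOrl:Swiss CD-1 mice got one intravenous dose of 10 mg/kg. Plasma was sampled at 10, 30 and 120 min. After the last sample the mice were sacrificed and brains dissected. Blood and brain samples were prepared and analysed by LC-MS for parent and sulfoxide metabolite; brain levels reported as ng/g.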

In data set [14] the test system is Blood. Briefly: Inhibition of LPS-induced TNFalpha production in human whole blood preincubated with compound for 15 mins followed by LPS addition measured after 2.5 hrs by ELISA. In kind it is functional, tissue-based.
The target of data set [15] is CYP1A2 (Homo sapiens, UniProt P05177). Briefly: Inhibition of human recombinant CYP1A2 expressed in baculovirus infected insect cells using 3-cyano-7-ethoxycoumarin as substrate at 10 uM in presence of NADPH by fluorimetric analysis relative to control. The format is ADME. As to conditions: probe 3-cyano-7-ethoxycoumarin.
Chain of CYP1A2 (P05177 whole entry): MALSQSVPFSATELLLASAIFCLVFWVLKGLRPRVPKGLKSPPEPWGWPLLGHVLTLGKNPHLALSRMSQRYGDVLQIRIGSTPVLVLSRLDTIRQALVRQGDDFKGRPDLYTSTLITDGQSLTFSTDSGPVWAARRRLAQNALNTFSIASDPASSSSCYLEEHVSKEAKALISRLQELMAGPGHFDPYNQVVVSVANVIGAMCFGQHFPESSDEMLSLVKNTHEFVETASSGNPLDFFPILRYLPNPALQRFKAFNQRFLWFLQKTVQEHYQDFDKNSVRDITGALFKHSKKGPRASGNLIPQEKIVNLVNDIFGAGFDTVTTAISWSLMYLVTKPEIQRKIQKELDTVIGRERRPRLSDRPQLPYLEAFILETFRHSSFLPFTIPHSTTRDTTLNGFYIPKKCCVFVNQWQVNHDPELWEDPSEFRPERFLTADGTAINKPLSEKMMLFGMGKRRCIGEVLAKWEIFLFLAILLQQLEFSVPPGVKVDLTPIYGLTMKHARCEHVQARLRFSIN
For data set [16], the target named is CYP2C9 (Homo sapiens, UniProt P11712). The experiment in a line: Inhibition of human recombinant CYP2C9 expressed in baculovirus infected insect cells using OOMR as substrate at 10 uM in presence of NADPH by fluorimetric analysis relative to control. In kind it is ADME. The settings on record: probe OOMR.
Chain of CYP2C9 (P11712 whole entry): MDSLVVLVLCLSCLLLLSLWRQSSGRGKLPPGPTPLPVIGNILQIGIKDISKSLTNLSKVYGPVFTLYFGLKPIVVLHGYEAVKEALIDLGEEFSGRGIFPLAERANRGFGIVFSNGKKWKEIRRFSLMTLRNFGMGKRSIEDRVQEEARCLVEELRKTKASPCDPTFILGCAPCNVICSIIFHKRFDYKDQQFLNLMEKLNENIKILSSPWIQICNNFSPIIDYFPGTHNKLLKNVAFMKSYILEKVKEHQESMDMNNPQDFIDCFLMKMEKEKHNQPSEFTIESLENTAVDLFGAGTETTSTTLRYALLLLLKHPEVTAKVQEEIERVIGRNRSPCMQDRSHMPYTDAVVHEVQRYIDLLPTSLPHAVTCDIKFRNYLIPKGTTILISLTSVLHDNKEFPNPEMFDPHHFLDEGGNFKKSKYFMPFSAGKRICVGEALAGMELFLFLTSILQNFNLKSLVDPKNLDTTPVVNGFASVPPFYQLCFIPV
For data set [17], the target named is Cytochrome P450 2C19 (Homo sapiens, UniProt P33261). Briefly: Inhibition of human recombinant CYP2C19 expressed in baculovirus infected insect cells using EOMCC as substrate in presence of NADPH by fluorimetric analysis relative to control. The format is ADME. As to conditions: recombinant enzyme.
Chain of Cytochrome P450 2C19 (P33261 whole entry): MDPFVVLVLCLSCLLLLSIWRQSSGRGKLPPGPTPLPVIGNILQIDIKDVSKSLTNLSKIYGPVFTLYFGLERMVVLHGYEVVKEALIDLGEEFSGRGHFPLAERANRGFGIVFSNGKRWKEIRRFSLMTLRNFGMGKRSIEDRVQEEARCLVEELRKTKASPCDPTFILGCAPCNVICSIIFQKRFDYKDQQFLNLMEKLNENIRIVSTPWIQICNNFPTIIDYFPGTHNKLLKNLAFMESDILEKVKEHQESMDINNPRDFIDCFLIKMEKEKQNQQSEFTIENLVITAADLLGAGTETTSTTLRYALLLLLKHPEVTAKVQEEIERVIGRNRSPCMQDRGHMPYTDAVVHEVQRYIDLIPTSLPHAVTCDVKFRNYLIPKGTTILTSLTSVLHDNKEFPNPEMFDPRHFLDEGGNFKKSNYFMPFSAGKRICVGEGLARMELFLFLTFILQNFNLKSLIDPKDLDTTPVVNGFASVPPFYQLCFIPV
The target of data set [18] is CYP2D6 (Homo sapiens, UniProt P10635). Briefly: Inhibition of human recombinant CYP2D6 expressed in baculovirus infected insect cells using EOMCC as substrate at 10 uM in presence of NADPH by fluorimetric analysis relative to control. The format is ADME. As to conditions: probe EOMCC.
Chain of CYP2D6 (P10635 whole entry): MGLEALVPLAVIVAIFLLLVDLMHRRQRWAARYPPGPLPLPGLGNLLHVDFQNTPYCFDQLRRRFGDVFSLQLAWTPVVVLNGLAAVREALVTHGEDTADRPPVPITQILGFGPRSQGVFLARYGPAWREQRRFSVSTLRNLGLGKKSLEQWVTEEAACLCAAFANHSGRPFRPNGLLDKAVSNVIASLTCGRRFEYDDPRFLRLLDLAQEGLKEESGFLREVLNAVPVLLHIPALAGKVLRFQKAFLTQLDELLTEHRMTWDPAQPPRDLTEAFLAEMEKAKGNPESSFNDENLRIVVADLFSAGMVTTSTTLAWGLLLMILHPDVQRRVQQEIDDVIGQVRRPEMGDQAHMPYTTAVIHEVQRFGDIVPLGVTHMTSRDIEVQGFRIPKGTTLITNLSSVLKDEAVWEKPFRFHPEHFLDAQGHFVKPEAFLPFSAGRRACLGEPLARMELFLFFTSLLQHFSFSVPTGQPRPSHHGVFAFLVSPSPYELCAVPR
In data set [19] the target is CYP3A4 (Homo sapiens, UniProt P08684). The experiment in a line: Inhibition of human recombinant CYP3A4 expressed in baculovirus infected insect cells using BOMR as substrate at 10 uM in presence of NADPH by fluorimetric analysis relative to control. In kind it is ADME. The settings on record: probe BOMR.
Chain of CYP3A4 (P08684 whole entry): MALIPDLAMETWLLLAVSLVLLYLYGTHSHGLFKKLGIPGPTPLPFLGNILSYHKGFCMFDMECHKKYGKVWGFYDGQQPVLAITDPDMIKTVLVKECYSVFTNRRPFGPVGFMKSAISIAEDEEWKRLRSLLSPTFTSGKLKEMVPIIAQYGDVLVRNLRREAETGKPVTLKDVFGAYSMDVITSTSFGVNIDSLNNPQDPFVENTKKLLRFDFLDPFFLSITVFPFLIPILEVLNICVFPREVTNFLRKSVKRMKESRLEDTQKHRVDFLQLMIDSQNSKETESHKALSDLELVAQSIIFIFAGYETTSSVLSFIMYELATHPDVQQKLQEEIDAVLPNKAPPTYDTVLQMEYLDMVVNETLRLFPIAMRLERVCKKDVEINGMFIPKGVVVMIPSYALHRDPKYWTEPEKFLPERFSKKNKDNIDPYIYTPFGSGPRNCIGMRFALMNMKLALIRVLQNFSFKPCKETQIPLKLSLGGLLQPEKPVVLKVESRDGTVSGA
The target of data set [20] is hERG (KCNH2) (Homo sapiens, UniProt Q12809). The experiment in a line: Inhibition of tracer Red binding to human ERG expressed in membranes at 10 uM after 4 hrs by fluorescence polarization assay relative to control. The settings on record: membranes expressing human ERG, probe tracer Red.
Chain of hERG (KCNH2) (Q12809 whole entry): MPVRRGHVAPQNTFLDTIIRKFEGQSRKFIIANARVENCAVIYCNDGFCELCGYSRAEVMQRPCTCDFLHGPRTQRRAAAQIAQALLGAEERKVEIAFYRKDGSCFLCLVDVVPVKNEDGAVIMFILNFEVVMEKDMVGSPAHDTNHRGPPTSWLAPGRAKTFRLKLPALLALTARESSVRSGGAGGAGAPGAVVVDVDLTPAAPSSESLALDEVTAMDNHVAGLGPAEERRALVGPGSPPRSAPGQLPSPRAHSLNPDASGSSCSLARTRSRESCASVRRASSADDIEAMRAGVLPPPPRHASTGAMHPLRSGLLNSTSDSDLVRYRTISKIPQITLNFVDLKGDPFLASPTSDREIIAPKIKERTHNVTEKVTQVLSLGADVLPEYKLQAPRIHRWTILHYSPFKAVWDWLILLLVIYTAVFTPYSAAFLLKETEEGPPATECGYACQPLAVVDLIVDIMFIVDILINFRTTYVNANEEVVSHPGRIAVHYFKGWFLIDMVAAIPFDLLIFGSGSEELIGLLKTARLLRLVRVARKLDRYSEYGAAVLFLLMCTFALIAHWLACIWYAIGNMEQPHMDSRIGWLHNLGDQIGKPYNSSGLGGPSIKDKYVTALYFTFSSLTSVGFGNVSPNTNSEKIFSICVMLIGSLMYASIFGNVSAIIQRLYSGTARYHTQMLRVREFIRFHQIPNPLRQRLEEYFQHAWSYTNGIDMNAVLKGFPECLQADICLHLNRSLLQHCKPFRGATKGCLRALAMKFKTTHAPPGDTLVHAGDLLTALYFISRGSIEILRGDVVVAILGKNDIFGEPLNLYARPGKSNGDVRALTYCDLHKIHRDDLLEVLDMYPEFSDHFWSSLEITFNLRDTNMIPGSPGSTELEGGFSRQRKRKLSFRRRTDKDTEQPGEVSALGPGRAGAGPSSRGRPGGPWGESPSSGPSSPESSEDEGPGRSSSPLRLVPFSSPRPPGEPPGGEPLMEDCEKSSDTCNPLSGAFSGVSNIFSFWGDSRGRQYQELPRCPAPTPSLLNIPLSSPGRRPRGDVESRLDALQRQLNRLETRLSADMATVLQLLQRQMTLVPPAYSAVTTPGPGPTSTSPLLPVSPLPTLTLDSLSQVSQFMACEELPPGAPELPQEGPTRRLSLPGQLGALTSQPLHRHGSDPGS
Data set [21] is described as follows: Solubility of the compound in PBS buffer at pH 7.8 after 1 hr by HPLC analysis. In kind it is physicochemical.
Data set [22] can be described thus: Drug metabolism in RjOrl:Swiss CD-1 mouse assessed as ratio of compound to N-(4-(4-(4-Fluorophenyl)-2-(methylsulfinyl)-1H-imidazol-5-yl)pyridin-2-yl)cyclopropanecarboxamide metabolite level at 10 mg/kg, iv administered as single dose measured after 10 mins by LC-MS analysis. The format is ADME, organism-based. The settings on record: in vivo. In a few lines: as §2

Data set [23] in a line: Metabolic stability in human liver microsomes assessed as parent compound remaining after 180 mins by LC-MS analysis relative to control. In kind it is ADME, Microsome. The settings on record: read-out: Stability.

Consider one compound from ChEMBL document CHEMBL4393708, “Pyridinylimidazoles as dual glycogen synthase kinase 3β/p38α mitogen-activated protein kinase inhibitors” (Eur J Med Chem, 2019).

≈ marks a conversion by molar mass, not a printed value.

T1 sequence (P49841 whole entry): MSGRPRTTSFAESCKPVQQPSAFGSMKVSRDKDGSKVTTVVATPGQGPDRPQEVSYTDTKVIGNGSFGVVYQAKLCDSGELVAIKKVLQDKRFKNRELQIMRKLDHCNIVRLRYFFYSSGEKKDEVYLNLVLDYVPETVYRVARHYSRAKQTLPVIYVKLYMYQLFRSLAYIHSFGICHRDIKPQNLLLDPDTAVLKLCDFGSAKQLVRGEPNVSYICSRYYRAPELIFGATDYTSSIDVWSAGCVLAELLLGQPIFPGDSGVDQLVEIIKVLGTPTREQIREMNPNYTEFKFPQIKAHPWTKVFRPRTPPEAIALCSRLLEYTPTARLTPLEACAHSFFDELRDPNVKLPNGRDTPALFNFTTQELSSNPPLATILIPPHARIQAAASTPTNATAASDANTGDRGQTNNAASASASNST
Chain of Mitogen-activated protein kinase 14 (Q16539 whole entry): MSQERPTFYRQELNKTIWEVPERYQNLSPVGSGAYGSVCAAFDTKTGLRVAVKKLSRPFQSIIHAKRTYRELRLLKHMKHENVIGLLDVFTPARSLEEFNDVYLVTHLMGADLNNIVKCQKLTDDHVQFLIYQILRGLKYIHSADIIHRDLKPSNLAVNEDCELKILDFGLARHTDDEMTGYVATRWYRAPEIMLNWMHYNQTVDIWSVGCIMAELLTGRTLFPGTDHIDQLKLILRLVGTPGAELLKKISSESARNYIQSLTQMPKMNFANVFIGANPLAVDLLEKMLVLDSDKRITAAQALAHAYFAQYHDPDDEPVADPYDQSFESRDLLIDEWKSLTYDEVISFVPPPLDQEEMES

With `CSc1nc(-c2ccc(F)cc2)c(-c2ccnc(NC(=O)C3CC3)c2)[nH]1`, the half-maximal inhibitory concentration (IC50) in [1] is 0.024 µM; in data set [2], 0.0185 to 0.04 µM; in data set [3], 0.3 µM; in data set [4], 0.174 µM; in [5], 0.423 µM; in [14], 0.541 µM. In addition, the remaining at 10 min in data set [6] was 98.8%. The remaining at 20 min in data set [7] was 97.9%. In addition, in data set [8], the remaining at 0.5 h was 89.6%. Also, the remaining at 1 h in [9] came to 81.8%. Besides, the remaining at 2 h in [10] stood at 65.9%. Further, the remaining at 4 h in [11] came to 44%. In addition, the t1/2 in [12] stood at 3.17 h. In addition, the Drug metabolism result in data set [13] was “Metabolite_Detected”. Further, the inhibition at 10 µM is 88.4% in data set [15], 77.7% in data set [16], 14.6% in [18] and 75.6% in data set [19]. Also, the “inhibition (INH)” value in [17] was found to be 56.1%. This compound also displayed an inhibition at 4 h, 10 µM in data set [20] of 30.1%. In data set [21], the solubility at 1 h was 51 µg/mL (≈ 138 µM). In addition, the Ratio in data set [22] stood at 0.5. Also, the remaining at 3 h in [23] is 52.1%.
